In the library only some 2.3% were active in any assay of this set; here they are far more common.
ABHD4 inh = inhibitors of mouse ABHD4 | purified mABHD4, FP-Rh probe fluorescence polarization | Q8VD66 | actives 0.54% (n = 370,000) | AID 720543 | inhibition, % at 8.92 µM;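 active means inhibition exceeding the mean over every tested compound plus 3 SD, cut at about 30% in these data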;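 further: 0% = plate median of compound wells and 100% = S159A mutant with DMSO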
Target sequence (Q8VD66 whole entry, looked up): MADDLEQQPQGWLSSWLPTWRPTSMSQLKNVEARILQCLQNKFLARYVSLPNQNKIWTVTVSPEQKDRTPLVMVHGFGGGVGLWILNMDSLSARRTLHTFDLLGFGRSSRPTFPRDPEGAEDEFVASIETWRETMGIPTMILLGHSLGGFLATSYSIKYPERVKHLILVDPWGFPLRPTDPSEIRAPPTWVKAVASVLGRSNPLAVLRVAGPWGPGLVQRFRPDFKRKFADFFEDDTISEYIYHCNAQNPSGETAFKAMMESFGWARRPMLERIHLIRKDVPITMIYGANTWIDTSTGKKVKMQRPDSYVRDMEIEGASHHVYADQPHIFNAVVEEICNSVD
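Material: mouse ABHD4 enzyme, wild type; Benchmarks: S159A mutant high control, sample median low control; Buffer or medium: HEPES pH 7.0, NaCl, Pluronic buffer; Signal: fluorescence polarization; Read-out: percent inhibition of probe binding, normalized to plate controls; Timing: pre-incubation 45 min, probe exposure 60 min, at 25 °C; Dosing: 8.92 µM, single dose.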
HTRA1 inhibitor = HTRA1 (human) protease inhibition | Q92743 | recombinant HTRA1, FP-rhodamine activity-based probe, fluorescence polarization | inhibition, % at 5.96 µM | actives 0.5% (n = 340,000); in the data active means inhibition above about 36%;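 further: 0% = enzyme with DMSO and 100% = wells lacking enzyme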
SIAE primary = human SIAE inhibition, primary screen | Q9HAT2 | SIAE FP-Rh probe binding, fluorescence polarization | inhibition, % at 9.66 µM | actives 0.69% (n = 370,000) | AID 1053197;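 active means inhibition above a cutoff: mean of compounds within the control limits plus 3 SD of those, cut at about 17% in these data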;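 further: 0% = plate median of compound wells and 100% = probe without SIAE protein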
pPAFAH inh = pPAFAH (human) enzyme inhibition | inhibition, % at 3.39 µM | actives 1.5% (n = 330,000) | AID 463082 | Q13093 | recombinant pPAFAH, FP-rhodamine probe fluorescence polarization;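 active means inhibition above the mean inhibition across the screen plus 3 SD, cut at about 25% in these data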;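 further: inhibitors block binding of the rhodamine activity-based probe so polarization drops; 0% = enzyme with DMSO and 100% = wells lacking pPAFAH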
TCR CD3 inh = human TCR-CD3 binding inhibition; inhibition, % at 9.4 µM; actives 0.37% (n = 360,000); TAMRA-labeled TCR probe fluorescence, biochemical;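 further: recombinant mutant TCR 2C K166C tagged with TAMRA read by polarization; 0% = receptor in buffer alone and 100% = receptor with positive control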
HTRA1 conf = HTRA1 (human) inhibition, confirmation; actives 66% (n = 1,600); recombinant HTRA1, FP-rhodamine activity-based probe, fluorescence polarization; AID 540248; inhibition, % at 5.96 µM; shares compounds with HTRA1 inhibitor;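 active means mean inhibition over three repeats above a set limit taken from the earlier primary screen, cut at about 37% in these data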;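 further: 0% = HTRA1 with DMSO and 100% = wells lacking HTRA1; inhibitors block probe binding so polarization drops and inhibition rises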
BSA probe FL = BSA probe counter-screen for TCR-CD3 inhibitors; shares compounds with TCR CD3 inh; TAMRA-labeled BSA probe fluorescence counterscreen; inhibition, % at 9.4 µM; actives 10% (n = 1,200); in the data active means inhibition above about 23%;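 further: 0% = buffer low control and 100% = reference high control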
TCR-CD3 conf = confirmation of human TCR-CD3 interaction inhibitors; actives 48% (n = 1,200); TAMRA-labeled TCR probe fluorescence binding assay; shares compounds with TCR CD3 inh; AID 652036; inhibition, % at 9.4 µM
mABHD4 conf = confirmation of mouse ABHD4 inhibitors; shares compounds with ABHD4 inh; purified mABHD4, FP-Rh probe fluorescence polarization; inhibition, % at 8.92 µM; actives 55% (n = 1,800);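 active means mean inhibition across replicates above the hit cutoff set in the primary screen, cut at about 30% in these data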;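 further: 0% = wild-type ABHD4 with DMSO and 100% = catalytically dead S159A mutant with DMSO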
SIAE confirm = human SIAE inhibition, confirmation; shares compounds with SIAE primary; SIAE FP-Rh activity-based probe, fluorescence polarization; inhibition, % at 9.66 µM; actives 13% (n = 2,300);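 active means mean inhibition of the replicates above the hit cutoff set in the primary screen, cut at about 17% in these data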;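 further: 0% = SIAE with DMSO and probe and 100% = probe without SIAE; inhibitors lower polarization as more probe stays unbound to SIAE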
Starred values were filed as active, the others as inactive; . = no result given. Unless noted, no stated cut-off is given here; in the data, active means inhibition above about 19%; inactive means the rest.

SMILES	ABHD4 inh	HTRA1 inhibitor	SIAE primary	pPAFAH inh	TCR CD3 inh	BSA probe FL	TCR-CD3 conf	others
O=C(N/N=C/c1cc2c3c(c1O)CCCN3CCC2)c1ccccc1O	44*	51*	43*	.	69*	31*	68*	HTRA1 conf=58*;mABHD4 conf=22;SIAE confirm=36*
Cc1ccc(S(=O)(=O)N2[C@@H](c3ccccc3)C(C(=O)O)=CC[C@H]2c2ccc3c(c2)OCO3)cc1	6	-7	8	9	4	.	.
Cc1cc(C(=O)COc2cccc3cccnc23)c(C)n1C	74*	80*	23*	26*	11	.	.	HTRA1 conf=16;mABHD4 conf=12;SIAE confirm=5
Cc1ccc2sc(NNC(=O)c3cc(=O)c4ccccc4o3)nc2c1C	41*	70*	25*	15	-10	.	.	HTRA1 conf=132*;mABHD4 conf=59*;SIAE confirm=33*
O=c1oc(-c2ccc(O)c(O)c2)cc2cccc(O)c12	35*	62*	5	25*	11	.	.	HTRA1 conf=68*;mABHD4 conf=34*
COc1ccc(C2CC(=O)C(c3ccccc3)=CN2Cc2ccccc2)cc1 (stereo not drawn)	-9	.	1	.	-5	.	.
CCc1n[nH]c(=S)n1/N=C/c1cccc2ccccc12	-9	-2	2	10	-7	.	.
O=[N+]([O-])c1cc(Br)c(O)c(C=Nc2ccc(N3CCOCC3)cc2)c1	45*	40*	29*	34*	49*	.	.	HTRA1 conf=1;mABHD4 conf=7;SIAE confirm=-2
CN(CCO)c1nc(N)c2c(N)nc3c(c2c1C#N)CC(=O)N3C1CCCC1	.	.	.	15	.	.	.
CCOC(=O)c1sc(N=NC2=C(O)CCCC2=O)c(C(=O)OCC)c1C	52*	48*	22*	28*	4	.	.	HTRA1 conf=38*;mABHD4 conf=34*;SIAE confirm=0
Oc1c(Br)cc(Br)cc1/C=N/NC(=S)N[C@H]1CC2C=CC1C2 (stereo partly drawn)	38*	57*	24*	46*	32*	-12	38*	HTRA1 conf=63*;mABHD4 conf=43*;SIAE confirm=24*
O=C(Nc1cccc2[nH]ncc12)NS(=O)(=O)c1ccccc1	98*	44*	48*	11	58*	35*	27*	HTRA1 conf=7;mABHD4 conf=8;SIAE confirm=9
COc1ccc2ccccc2c1C(O)c1nccn1C (stereo not drawn)	40*	39*	57*	7	79*	6	3	HTRA1 conf=25;mABHD4 conf=88*;SIAE confirm=43*
COc1ccc(-c2cc(C(F)(F)F)c(C#N)c(=O)[nH]2)cc1	-5	-6	-8	-2	-2	.	.
CN(C(=S)Nc1ccc(Oc2ccccc2)cc1)c1ccc(O)cc1	35*	45*	21*	27*	2	.	.	HTRA1 conf=-13;mABHD4 conf=6;SIAE confirm=-3
COCc1cc(N2CCN(C(=O)OC(C)(C)C)C[C@@H]2C)ccc1N1CCS(=O)(=O)CC1	-4	.	-3	.	4	.	.
CCOC(=O)C1CCCN(C(=O)c2ccc(SC(F)(F)F)cc2)CC1 (stereo not drawn)	-8	.	2	.	-8	.	.
CC(=O)Nc1ccc2c(O)cc(S(=O)(=O)O)cc2c1	13	5	11	.	-1	.	.
COc1ccc(/C=N\NC(=O)c2cc(O)c(O)c(O)c2)cc1CN1CCN(c2ccc(F)cc2)CC1	29	83*	30*	30*	23*	-8	23*	HTRA1 conf=78*;SIAE confirm=-7
Cc1ccc(S(=O)(=O)N2C(c3ccccc3)CC(=O)C3CN(S(=O)(=O)c4ccc(Cl)cc4)C(c4ccccc4)CC32)cc1 (stereo not drawn)	-1	.	-32	.	-6	.	.
OC(c1cccc(Cl)c1)c1ncc(-c2cccc3ccccc23)[nH]1 (stereo not drawn)	-3	.	-9	.	0	.	.
COc1cccc2c1C(=O)c1c(O)c3c(c(O)c1C2=O)C[C@](O)(C(C)=O)C[C@H]3O[C@@H]1C[C@@H](N)[C@@H](O)[C@@H](C)O1	68*	68*	57*	57*	163*	179*	148*	HTRA1 conf=72*;mABHD4 conf=61*
CC1(C)CC(Nc2ccc(Nc3ccccc3)cc2)CC(C)(C)N1	21	42*	20*	.	5	.	.	HTRA1 conf=54*;SIAE confirm=6
